Test results published in ChEMBL document CHEMBL1649444, “Omeprazole antagonizes virulence and inflammation in Salmonella enterica-infected RAW264.7 cells” (Antimicrob Agents Chemother, 2009).
The source made the active and inactive calls. The calls are words filed in the database; no cut-off is given here.

Experiments:
Salmonella typhimurium [1] = assay: Antimicrobial activity against Salmonella enterica Typhimurium 14028 infected in RAW 264.7 cells assessed as inhibition of bacterial replication at 100 nM treated 30 mins before infection measured after 2 to 16 hrs postinfection by flow cytometry; assay type: functional, organism-based; conditions: Salmonella enterica subsp. enterica serovar Typhimurium
Salmonella typhimurium [2] = assay: Bactericidal activity against Salmonella enterica Typhimurium 14028 infected in RAW 264.7 cells assessed as decrease in bacterial growth yield at 100 nM after 16 hrs postinfection by flow cytometry in presence of 10 ug/ml of intracellular replication inhibitor tetracycline; assay type: functional, organism-based; conditions: Salmonella enterica subsp. enterica serovar Typhimurium
Salmonella typhimurium [3] = assay: Antimicrobial activity against Salmonella enterica Typhimurium 14028 infected in RAW 264.7 cells assessed as […] nitric oxide production in infected cells at 100 nM; assay type: functional, organism-based; conditions: Salmonella enterica subsp. enterica serovar Typhimurium
Summary of the method: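 Nonactivated RAW264.7 cells infected with opsonized (10% preimmune BALB/c serum, 30 min, 37°C) noninvasive-grown S. Typhimurium 14028 at MOI 10; cells pretreated 30 min before infection, then fresh medium. 1 h infection, 45 min gentamicin 50 μg/ml, then 10 μg/ml maintenance. NO measured as nitrite in medium by Griess reagent, OD 525 nm against sodium nitrite standards.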

RAW264.7 [4] = assay: Induction of apoptosis in mouse RAW264.7 cells assessed as early apoptotic cells at 100 nM after 16 hrs using annexin V-propidium iodide staining by flow cytometry; assay type: cell-based; conditions: raw264.7, 16 h, 0.1 µM
Summary of the method: (§1)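 RAW264.7 cells cultured with compound for 16 h, DMSO as control. Cells stained with annexin V-FITC plus propidium iodide and analysed by flow cytometry. Populations given as percentages of all cells counted, with standard deviations.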

RAW264.7 [5] = assay: Induction of apoptosis in mouse RAW264.7 cells assessed as late apoptotic cells at 100 nM after 16 hrs using annexin V-propidium iodide staining by flow cytometry; assay type: cell-based; conditions: raw264.7, 16 h, 0.1 µM; summary of the method: as §1
RAW264.7 [6] = assay: Induction of apoptosis in mouse RAW264.7 cells assessed as necrotic cells at 100 nM after 16 hrs using annexin V-propidium iodide staining by flow cytometry; assay type: cell-based; conditions: raw264.7, 16 h, 0.1 µM; summary of the method: as §1
RAW264.7 [7] = assay: Cytotoxicity against mouse RAW264.7 cells at 100 nM by LDH release assay; assay type: cell-based; conditions: raw264.7, 0.1 µM
Summary of the method: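 RAW264.7 cells cultured with compound for 16 h. LDH released into the culture medium measured chromogenically with a cytotoxicity detection kit. Triplicates, repeated at least twice; paired t test.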

RAW264.7 [8] = assay: Cytotoxicity against mouse RAW264.7 cells assessed as change vacuolar pH at 200 uM using acridine orange stain by fluorescent microscope; assay type: cell-based; conditions: raw264.7, 200 µM
Summary of the method: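 RAW264.7 cells treated with compound, then stained with acridine orange, whose fluorescence shifts upon protonation. Intravacuolar orange staining scored by fluorescence microscopy as acidified vacuoles.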

Salmonella typhimurium [9] = assay: Bacteriostatic activity against Salmonella enterica Typhimurium 14028 infected in RAW 264.7 cells assessed as decrease in bacterial growth yield at 200 uM after 16 hrs postinfection by flow cytometry; assay type: functional, organism-based; conditions: Salmonella enterica subsp. enterica serovar Typhimurium
Salmonella typhimurium [10] = assay: bacteriostatic activity against Salmonella enterica Typhimurium 14028 infected in RAW 264.7 cells assessed as decrease intracellular bacteria at 200 uM after 16 hrs postinfection by GFP-based fluorescent reduction assay; assay type: functional, organism-based; conditions: Salmonella enterica subsp. enterica serovar Typhimurium
Salmonella typhimurium [11] = assay: Antimicrobial activity against Salmonella enterica Typhimurium 14028 infected in RAW 264.7 cells assessed as decrease in bacterial growth yield at 200 uM after 16 hrs postinfection by flow cytometry in presence of 10 ug/ml of intracellular replication inhibitor tetracycline; assay type: functional, organism-based; conditions: Salmonella enterica subsp. enterica serovar Typhimurium
Salmonella typhimurium [12] = assay: Antimicrobial activity against Salmonella enterica Typhimurium 14028 infected in RAW 264.7 cells assessed as growth inhibition at 200 uM treated 4 hr postinfection measured after 16 hrs of postinfection by flow cytometry; assay type: functional, organism-based; conditions: Salmonella enterica subsp. enterica serovar Typhimurium
Salmonella typhimurium [13] = assay: Antimicrobial activity against Salmonella enterica Typhimurium 14028 infected in RAW 264.7 cells assessed as growth inhibition at 200 uM treated 6 hr postinfection measured after 16 hrs of postinfection by flow cytometry; assay type: functional, organism-based; conditions: Salmonella enterica subsp. enterica serovar Typhimurium
Salmonella typhimurium [14] = assay: Antimicrobial activity against Salmonella enterica Typhimurium 14028 infected in RAW 264.7 cells assessed as growth inhibition at 200 uM treated 3 hr before infection measured after 16 hrs of postinfection by flow cytometry; assay type: functional, organism-based; conditions: Salmonella enterica subsp. enterica serovar Typhimurium
Salmonella typhimurium [15] = assay: Antimicrobial activity against sifA gene-deficient Salmonella enterica Typhimurium 14028 infected in RAW 264.7 cells assessed as growth inhibition at 200 uM after 2 to 16 hrs postinfection by flow cytometry relative to untreated control; assay type: functional, organism-based; conditions: Salmonella enterica subsp. enterica serovar Typhimurium
Salmonella typhimurium [16] = assay: Antimicrobial activity against ssaV gene-deficient Salmonella enterica Typhimurium 14028 infected in RAW 264.7 cells assessed as growth inhibition at 200 uM after 2 to 16 hrs postinfection by flow cytometry relative to untreated control; assay type: functional, organism-based; conditions: Salmonella enterica subsp. enterica serovar Typhimurium
Salmonella typhimurium [17] = assay: Antimicrobial activity against sseG gene-deficient Salmonella enterica Typhimurium 14028 infected in RAW 264.7 cells assessed as growth inhibition at 200 uM after 2 to 16 hrs postinfection by flow cytometry relative to untreated control; assay type: functional, Salmonella enterica subsp. enterica serovar Typhimurium
Salmonella typhimurium [18] = assay: Antimicrobial activity against Salmonella enterica Typhimurium 14028 infected in RAW 264.7 cells assessed as inhibition of inducible nitric oxide synthase expression in infected cells at 200 uM by Immunoblotting relative to untreated control; assay type: functional, organism-based; conditions: Salmonella enterica subsp. enterica serovar Typhimurium
Salmonella typhimurium [19] = assay: Antimicrobial activity against Salmonella enterica Typhimurium 14028 infected in RAW 264.7 cells assessed as decrease in TNF-alpha secretion from infected cells at 200 Um after 16 hrs postinfection by ELISA relative to untreated control; assay type: functional, organism-based; conditions: Salmonella enterica subsp. enterica serovar Typhimurium
Salmonella typhimurium [20] = assay: Antimicrobial activity against Salmonella enterica Typhimurium 14028 infected in RAW 264.7 cells assessed as decrease in IL-6 secretion from infected cells at 200 uM after 16 hrs postinfection by ELISA relative to untreated control; assay type: functional, organism-based; conditions: Salmonella enterica subsp. enterica serovar Typhimurium
Salmonella typhimurium [21] = assay: Antimicrobial activity against Salmonella enterica Typhimurium 14028 infected in RAW 264.7 cells assessed as delayed degradation of IkappaB-alpha in infected cells at 200 uM after 20 mins postinfection by Immunoblotting relative to untreated control; assay type: functional, organism-based; conditions: Salmonella enterica subsp. enterica serovar Typhimurium
Salmonella typhimurium [22] = assay: Antimicrobial activity against Salmonella enterica Typhimurium 14028 infected in RAW 264.7 cells assessed as delayed degradation of IkappaB-alpha in infected cells at 200 uM after 40 mins postinfection by Immunoblotting relative to untreated control; assay type: functional, organism-based; conditions: Salmonella enterica subsp. enterica serovar Typhimurium
RAW264.7 [23] = assay: Induction of apoptosis in mouse RAW264.7 cells assessed as early apoptotic cells at 200 uM after 16 hrs using annexin V-propidium iodide staining by flow cytometry; assay type: cell-based; conditions: raw264.7, 16 h
Summary of the method: (§2)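 RAW264.7 cells kept 16 h with or without compound in DMSO. Cells stained with annexin V-FITC plus propidium iodide and analysed by flow cytometry. Populations given as percent of all cells counted, with standard deviations.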

RAW264.7 [24] = assay: Induction of apoptosis in mouse RAW264.7 cells assessed as late apoptotic cells at 200 uM after 16 hrs using annexin V-propidium iodide staining by flow cytometry; assay type: cell-based; conditions: raw264.7, 16 h; summary of the method: as §2
RAW264.7 [25] = assay: Induction of apoptosis in mouse RAW264.7 cells assessed as necrotic cells at 200 uM after 16 hrs using annexin V-propidium iodide staining by flow cytometry; assay type: cell-based; conditions: raw264.7, 16 h; summary of the method: as §2
RAW264.7 [26] = assay: Cytotoxicity against mouse RAW264.7 cells at 200 uM by LDH release assay; assay type: cell-based; conditions: raw264.7, 200 µM
Salmonella typhimurium [27] = assay: Antimicrobial activity against Salmonella enterica Typhimurium 14028 infected in RAW 264.7 cells assessed as decrease in segregation of plasmid at 200 uM; assay type: functional, organism-based; conditions: Salmonella enterica subsp. enterica serovar Typhimurium
Salmonella typhimurium [28] = assay: Antimicrobial activity against sseF gene-deficient Salmonella enterica Typhimurium 14028 infected in RAW 264.7 cells assessed as growth inhibition at 200 uM after 2 to 16 hrs postinfection by viable counting relative to untreated control

In the case of `CO/C1=C\C(C)=C\[C@@H](C)[C@@H](O)[C@@H](C)C/C(C)=C/C=C/[C@H](OC)[C@@H]([C@@H](C)[C@@H](O)[C@H](C)[C@@]2(O)C[C@@H](O)[C@H](C)[C@@H](C(C)C)O2)OC1=O` [BAFILOMYCIN A1], the Activity (Salmonella typhimurium [1]) is reported as “Active”, the Activity (Salmonella typhimurium [2]) is reported as “Active” and the Activity (Salmonella typhimurium [3]) is reported as “Active”. It also gave an Activity (RAW264.7 [4]) of 29.2%, an Activity (RAW264.7 [5]) of 31.5% and an Activity (RAW264.7 [6]) of 0.4%. For the same molecule, the Activity (RAW264.7 [7]) was “Toxic” and the Activity (RAW264.7 [8]) was “Toxic”.

`COc1ccc2[nH]c([S+]([O-])Cc3ncc(C)c(OC)c3C)nc2c1` (stereo not drawn) [OMEPRAZOLE] was tested, and the Activity (Salmonella typhimurium [9]) was “Active”, the Activity (Salmonella typhimurium [10]) was “Active” and the Activity (Salmonella typhimurium [11]) was “inactive”. For the same molecule, the Activity (Salmonella typhimurium [12]) was “Active”, the Activity (Salmonella typhimurium [13]) was “Active” and the Activity (Salmonella typhimurium [14]) was “Active”. For the same molecule, the Activity (Salmonella typhimurium [15]) was “inactive”, the Activity (Salmonella typhimurium [16]) was “inactive” and the “fold change (FC)” value (Salmonella typhimurium [17]) was 2. For the same molecule, the Activity (Salmonella typhimurium [18]) was “inactive”, the Activity (Salmonella typhimurium [19]) was “inactive” and the Activity (Salmonella typhimurium [20]) was “inactive”. For the same molecule, the Activity (Salmonella typhimurium [21]) was “inactive”, the Activity (Salmonella typhimurium [22]) was “inactive” and the Activity (RAW264.7 [23]) was 25.3%. For the same molecule, the Activity (RAW264.7 [24]) was 15.8%, the Activity (RAW264.7 [25]) was 0.1% and the Activity (RAW264.7 [26]) was “Non-toxic”. The Activity (Salmonella typhimurium [27]) was “Active” and the “fold change (FC)” value (Salmonella typhimurium [28]) was 2.
